The values below come from ChEMBL document CHEMBL1133675, “New substituted 1-(2,3-dihydrobenzo[1, 4]dioxin-2-ylmethyl)piperidin-4-yl derivatives with alpha(2)-adrenoceptor antagonist activity” (J Med Chem, 2000).

Calls of active or inactive are those of the source.

Experiment [1] deals with Mus musculus. The experiment in a line: In vivo antagonism of guanabenz-induced hypothermia in mice after peroral administration; Inactive. In kind it is functional, organism-based. Put shortly: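 Male NMRI mice (30-32 g), five per dose; vehicle or drug by oral gavage, guanabenz 1 mg/kg ip 35 min later. Rectal temperature by thermistor 25 min post-guanabenz; inhibition scored as temperature > 36 °C. […] Active range is doses giving inhibition in more than 80% of mice.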

Another experiment concerns the target D(2) dopamine receptor (Rattus norvegicus, UniProt P61169). Kind of experiment: In vitro inhibition of specific binding of [3H]-YM 09151-2 to Dopamine receptor D2 site in rat striatal tissue. The experiment is classed as tissue-based, Striatum.
The target in experiment [2] is T1, Adrenergic receptor alpha-2 (Rattus norvegicus, UniProt P22086+P19328+P22909).
T1 sequence (P22086 whole entry): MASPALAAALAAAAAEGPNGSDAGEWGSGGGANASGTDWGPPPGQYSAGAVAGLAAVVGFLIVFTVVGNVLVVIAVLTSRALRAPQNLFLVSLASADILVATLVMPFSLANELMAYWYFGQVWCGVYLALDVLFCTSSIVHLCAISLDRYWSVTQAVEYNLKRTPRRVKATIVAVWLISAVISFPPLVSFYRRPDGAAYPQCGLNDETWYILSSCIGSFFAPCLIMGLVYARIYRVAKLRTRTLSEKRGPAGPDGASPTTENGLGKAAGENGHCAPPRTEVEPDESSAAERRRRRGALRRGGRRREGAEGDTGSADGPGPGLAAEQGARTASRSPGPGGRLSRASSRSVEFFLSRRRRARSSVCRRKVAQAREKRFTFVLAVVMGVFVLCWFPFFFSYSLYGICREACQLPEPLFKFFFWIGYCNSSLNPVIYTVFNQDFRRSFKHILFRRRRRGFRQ
T1 sequence (P19328 whole entry): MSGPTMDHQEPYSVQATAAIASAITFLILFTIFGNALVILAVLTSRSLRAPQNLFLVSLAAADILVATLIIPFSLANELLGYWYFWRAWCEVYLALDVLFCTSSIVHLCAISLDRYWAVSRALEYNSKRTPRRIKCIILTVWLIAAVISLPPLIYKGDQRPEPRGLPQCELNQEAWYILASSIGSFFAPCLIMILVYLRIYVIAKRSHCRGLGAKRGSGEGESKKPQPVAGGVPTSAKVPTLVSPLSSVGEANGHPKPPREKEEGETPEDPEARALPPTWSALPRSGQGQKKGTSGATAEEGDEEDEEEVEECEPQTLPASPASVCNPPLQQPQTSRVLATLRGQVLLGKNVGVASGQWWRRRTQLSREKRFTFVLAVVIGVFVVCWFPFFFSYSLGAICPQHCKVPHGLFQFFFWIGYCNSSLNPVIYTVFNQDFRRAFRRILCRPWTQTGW
T1 sequence (P22909 whole entry): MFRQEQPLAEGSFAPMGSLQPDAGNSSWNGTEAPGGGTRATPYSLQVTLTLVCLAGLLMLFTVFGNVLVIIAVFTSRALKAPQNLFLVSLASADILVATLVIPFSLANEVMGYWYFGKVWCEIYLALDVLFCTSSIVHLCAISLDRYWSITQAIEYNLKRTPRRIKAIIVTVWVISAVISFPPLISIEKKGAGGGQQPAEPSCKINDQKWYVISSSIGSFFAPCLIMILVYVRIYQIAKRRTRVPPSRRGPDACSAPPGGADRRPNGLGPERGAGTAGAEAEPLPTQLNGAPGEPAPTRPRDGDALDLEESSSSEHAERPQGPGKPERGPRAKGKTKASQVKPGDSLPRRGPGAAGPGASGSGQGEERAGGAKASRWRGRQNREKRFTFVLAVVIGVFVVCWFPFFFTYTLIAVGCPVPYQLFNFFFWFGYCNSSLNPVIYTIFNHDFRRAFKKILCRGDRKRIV
Kind of experiment: In vitro inhibition of binding of [3H]-RX-821002 to alpha-2 adrenergic receptor site in rat brain membranes. In kind it is cell membranes.

Experiment [3] has as its system Mus musculus. Kind of experiment: In vivo antagonism of guanabenz-induced hypothermia in mice after intraperitoneal administration at a dose of 2.5 mg/kg. The experiment is classed as functional. The note with it: ip. Put shortly:
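Male NMRI mice, 30-32 g, 5 per dose; test drug or vehicle given ip, then 5 min later guanabenz 1 mg/kg ip. Rectal temperature read by thermistor probe 25 min after guanabenz. Inhibition means temperature > 36 °C. […] Active dose range = doses inhibiting in more than 80% of animals.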

In experiment [4] the target is T2, Adrenergic receptor alpha-1 (Rattus norvegicus, UniProt P15823+P23944+P43140).
T2 sequence (P15823 whole entry): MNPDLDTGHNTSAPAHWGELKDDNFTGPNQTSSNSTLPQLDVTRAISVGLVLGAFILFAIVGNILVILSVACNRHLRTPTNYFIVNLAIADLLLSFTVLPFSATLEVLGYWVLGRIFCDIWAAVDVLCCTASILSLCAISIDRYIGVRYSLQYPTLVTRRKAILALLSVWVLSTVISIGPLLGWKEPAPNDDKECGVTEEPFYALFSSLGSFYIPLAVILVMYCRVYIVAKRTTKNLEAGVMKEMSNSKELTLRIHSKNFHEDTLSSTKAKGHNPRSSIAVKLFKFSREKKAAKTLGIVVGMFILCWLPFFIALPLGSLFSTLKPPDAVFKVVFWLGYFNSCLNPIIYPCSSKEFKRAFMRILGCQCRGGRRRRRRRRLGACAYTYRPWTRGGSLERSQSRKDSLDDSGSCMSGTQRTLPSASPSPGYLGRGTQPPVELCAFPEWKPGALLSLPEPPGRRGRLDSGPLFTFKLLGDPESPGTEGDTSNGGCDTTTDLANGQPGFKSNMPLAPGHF
T2 sequence (P23944 whole entry): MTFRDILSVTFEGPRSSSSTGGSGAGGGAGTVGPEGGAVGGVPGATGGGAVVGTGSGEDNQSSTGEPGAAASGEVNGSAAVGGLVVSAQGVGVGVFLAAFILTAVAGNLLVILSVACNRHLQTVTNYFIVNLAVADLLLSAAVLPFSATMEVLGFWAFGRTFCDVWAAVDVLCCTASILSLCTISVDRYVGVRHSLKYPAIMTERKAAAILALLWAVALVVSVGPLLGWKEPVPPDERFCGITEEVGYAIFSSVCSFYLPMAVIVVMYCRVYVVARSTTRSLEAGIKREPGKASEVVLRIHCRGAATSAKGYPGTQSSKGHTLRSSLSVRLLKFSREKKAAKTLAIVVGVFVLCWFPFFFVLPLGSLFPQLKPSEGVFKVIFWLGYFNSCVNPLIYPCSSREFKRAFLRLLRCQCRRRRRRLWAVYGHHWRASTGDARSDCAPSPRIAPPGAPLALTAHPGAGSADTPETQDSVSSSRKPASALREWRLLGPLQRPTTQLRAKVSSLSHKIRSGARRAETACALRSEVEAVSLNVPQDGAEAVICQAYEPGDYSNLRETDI
T2 sequence (P43140 whole entry): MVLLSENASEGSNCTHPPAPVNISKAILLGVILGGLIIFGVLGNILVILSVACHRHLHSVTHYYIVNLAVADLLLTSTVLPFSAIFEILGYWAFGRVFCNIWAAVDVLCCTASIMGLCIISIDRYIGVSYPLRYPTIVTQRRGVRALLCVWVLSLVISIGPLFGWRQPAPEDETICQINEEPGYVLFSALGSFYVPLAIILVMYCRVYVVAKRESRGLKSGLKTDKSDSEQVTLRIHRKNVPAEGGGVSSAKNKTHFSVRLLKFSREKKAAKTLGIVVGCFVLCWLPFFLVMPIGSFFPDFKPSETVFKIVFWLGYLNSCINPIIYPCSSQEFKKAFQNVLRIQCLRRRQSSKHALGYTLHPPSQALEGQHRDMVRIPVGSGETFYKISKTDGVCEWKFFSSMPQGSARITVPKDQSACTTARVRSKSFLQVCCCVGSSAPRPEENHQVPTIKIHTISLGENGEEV
The experiment in a line: In vitro inhibition of specific binding of [3H]- prazosin to alpha-1 adrenergic receptor site in rat brain membranes. The experiment is classed as cell membranes.

Sequence of D(2) dopamine receptor (P61169 whole entry): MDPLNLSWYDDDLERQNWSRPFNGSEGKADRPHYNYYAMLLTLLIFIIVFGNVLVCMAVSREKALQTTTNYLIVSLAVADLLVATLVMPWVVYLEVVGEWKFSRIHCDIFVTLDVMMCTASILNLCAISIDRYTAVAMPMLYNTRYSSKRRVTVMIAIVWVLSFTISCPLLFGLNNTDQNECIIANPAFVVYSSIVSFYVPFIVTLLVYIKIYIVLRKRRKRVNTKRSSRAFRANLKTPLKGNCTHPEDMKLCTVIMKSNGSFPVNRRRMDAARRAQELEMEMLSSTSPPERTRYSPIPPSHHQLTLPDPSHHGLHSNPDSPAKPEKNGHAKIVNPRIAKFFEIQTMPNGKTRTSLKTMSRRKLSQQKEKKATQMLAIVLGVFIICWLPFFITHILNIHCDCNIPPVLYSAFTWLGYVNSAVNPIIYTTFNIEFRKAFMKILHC

Turning to `O=C(NCCC1CCN(CC2COc3ccccc3O2)CC1)NC1CCCCC1` (stereo not given), the NA entry in the experiment on Mus musculus [1] was “inactive”. In addition, the IC50 (usually the concentration needed to halve the response being measured) was 35 nM at D(2) dopamine receptor, 2 nM in experiment [2] and 42 nM in experiment [4]. In the experiment with Mus musculus [3], the ED50 – broadly, the dose that gives a 50% effect, or the effect in half of the subjects – stood at 0.69 mg/kg.
